Laboratory results: ChEMBL document CHEMBL1629487, “Synthesis and in vitro antimicrobial evaluation of novel fluoroquinolone derivatives” (2010)
In brackets after ≈: the same amount, converted by molar mass.

How the values were obtained:
Proteus vulgaris = assay: Antimicrobial activity against Proteus vulgaris ATCC 49132 after 18 to 24 hrs by microbroth dilution method; format: functional
In short: (§1)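 Bacteria were cultured in Mueller Hinton broth in 96-well microtiter plates, and the suspensions were added to MHB containing varying concentrations of test compound. Plates were incubated at 37 °C for 18–24 h, then read visually with a reading mirror and spectrophotometrically at 450 nm. MIC was taken as the lowest concentration giving complete suppression of visible growth.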

Shigella boydii = assay: Antimicrobial activity against Shigella boydii ATCC 9207 after 18 to 24 hrs by microbroth dilution method; format: functional; in short: as §1
Bacillus subtilis = assay: Antimicrobial activity against Bacillus subtilis ATCC 11774 after 18 to 24 hrs by microbroth dilution method; format: functional; in short: as §1
Streptococcus mitis = assay: Antimicrobial activity against Streptococcus mitis ATCC 6249 after 18 to 24 hrs by microbroth dilution method; format: functional; in short: as §1
Proteus mirabilis = assay: Antimicrobial activity against Proteus mirabilis ATCC 7002 after 18 to 24 hrs by microbroth dilution method; format: functional; in short: as §1
Streptococcus salivarius = assay: Antimicrobial activity against Streptococcus salivarius ATCC 13419 after 18 to 24 hrs by microbroth dilution method; format: functional; in short: as §1
Klebsiella pneumoniae = assay: Antimicrobial activity against Klebsiella pneumoniae ATCC 10031 after 18 to 24 hrs by microbroth dilution method; format: functional; in short: as §1
Vibrio parahaemolyticus = assay: Antimicrobial activity against Vibrio parahaemolyticus ATCC 17802 after 18 to 24 hrs by microbroth dilution method; format: functional; in short: as §1
Aeromonas hydrophila = assay: Antimicrobial activity against Aeromonas hydrophila ATCC 7966 after 18 to 24 hrs by microbroth dilution method; format: functional; in short: as §1
Salmonella paratyphi = assay: Antimicrobial activity against Salmonella paratyphi A ATCC 9150 after 18 to 24 hrs by microbroth dilution method; format: functional, Salmonella enterica subsp. enterica serovar Paratyphi A; settings: Salmonella enterica
In short: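 Broth microdilution in 96-well plates; bacteria grown in Mueller Hinton broth with varying concentrations of test compound, incubated at 37 °C for 18–24 h. Plates read visually with a reading mirror and spectrophotometrically at 450 nm. MIC taken as lowest concentration giving complete suppression of visible growth.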

Candida albicans = assay: Antimicrobial activity against Candida albicans ATCC 90028 after 18 to 24 hrs by microbroth dilution method; format: functional
In short: as §1, with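 “Fungal isolates” for “Bacteria”, “cultivated” for “cultured”, “Sabouraud's” for “Mueller Hinton”, “SDB” for “MHB”, “completely suppressing” for “giving complete suppression of”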

Staphylococcus aureus = assay: Antimicrobial activity against Staphylococcus aureus ATCC 11632 after 18 to 24 hrs by microbroth dilution method; format: functional; in short: as §1
Vibrio alginolyticus = assay: Antimicrobial activity against Vibrio alginolyticus ATCC 17749 after 18 to 24 hrs by microbroth dilution method; format: functional; in short: as §1
Cryptococcus neoformans = assay: Antimicrobial activity against Cryptococcus neoformans ATCC 14116 after 18 to 24 hrs by microbroth dilution method; format: functional
In short: as §1, with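 “Fungal isolates” for “Bacteria”, “cultivated” for “cultured”, “Sabouraud's” for “Mueller Hinton”, “SDB” for “MHB”, “completely suppressing” for “giving complete suppression of”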

Streptococcus sanguinis = assay: Antimicrobial activity against Streptococcus sanguinis ATCC 10556 after 18 to 24 hrs by microbroth dilution method; format: functional; in short: as §1
Pseudomonas aeruginosa = assay: Antimicrobial activity against Pseudomonas aeruginosa ATCC 10145 after 18 to 24 hrs by microbroth dilution method; format: functional; in short: as §1

Row | Compound | MIC (Proteus vulgaris) [µg/mL] | MIC (Shigella boydii) [µg/mL] | MIC (Bacillus subtilis) [µg/mL] | MIC (Streptococcus mitis) [µg/mL] | MIC (Proteus mirabilis) [µg/mL] | MIC (Streptococcus salivarius) [µg/mL] | MIC (Klebsiella pneumoniae) [µg/mL] | MIC (Vibrio parahaemolyticus) [µg/mL] | MIC (Aeromonas hydrophila) [µg/mL] | MIC (Salmonella paratyphi) [µg/mL] | MIC (Candida albicans) [µg/mL] | MIC (Staphylococcus aureus) [µg/mL] | MIC (Vibrio alginolyticus) [µg/mL] | MIC (Cryptococcus neoformans) [µg/mL] | MIC (Streptococcus sanguinis) [µg/mL] | MIC (Pseudomonas aeruginosa) [µg/mL]
1 | CCn1cc(C(=O)O)c(=O)c2cc(F)c(N3CCN(c4ccc(F)cc4)CC3)c(F)c21 | 2.5 (≈ 5.79 µM) | 2 (≈ 4.64 µM) | 2.5 (≈ 5.79 µM) | 1.5 (≈ 3.48 µM) | 1.25 (≈ 2.9 µM) | 1.5 (≈ 3.48 µM) | 1.5 (≈ 3.48 µM) | 1.5 (≈ 3.48 µM) | – | – | – | – | – | – | – | –
2 | CCn1cc(C(=O)O)c(=O)c2cc(F)c(N3CCN(c4ccccc4F)CC3)c(F)c21 | 2.5 (≈ 5.79 µM) | 2 (≈ 4.64 µM) | 1.25 (≈ 2.9 µM) | 1.5 (≈ 3.48 µM) | 5 (≈ 11.6 µM) | 1 (≈ 2.32 µM) | 1.5 (≈ 3.48 µM) | 1.5 (≈ 3.48 µM) | 1.5 (≈ 3.48 µM) | – | – | – | – | – | – | –
3 | CCn1cc(C(=O)O)c(=O)c2cc(F)c(N3CCN(c4ccccc4C#N)CC3)c(F)c21 | 1 (≈ 2.28 µM) | 2 (≈ 4.56 µM) | 1.5 (≈ 3.42 µM) | 1.5 (≈ 3.42 µM) | 2.5 (≈ 5.7 µM) | 2.5 (≈ 5.7 µM) | 1 (≈ 2.28 µM) | 1.5 (≈ 3.42 µM) | – | 1.5 (≈ 3.42 µM) | – | – | – | – | – | –
4 | CCn1cc(C(=O)O)c(=O)c2cc(F)c(N3CCN(Cc4ccccc4)CC3)c(F)c21 | – | 1.5 (≈ 3.51 µM) | – | 1.5 (≈ 3.51 µM) | 1.5 (≈ 3.51 µM) | 2.5 (≈ 5.85 µM) | 1 (≈ 2.34 µM) | 1.5 (≈ 3.51 µM) | 1.5 (≈ 3.51 µM) | 1 (≈ 2.34 µM) | – | – | – | – | – | –
5 | CCn1cc(C(=O)O)c(=O)c2cc(F)c(N3CCN(c4ccccc4)CC3)c(F)c21 | 1.5 (≈ 3.63 µM) | – | 5 (≈ 12.1 µM) | 1.5 (≈ 3.63 µM) | 1.5 (≈ 3.63 µM) | 1 (≈ 2.42 µM) | 2 (≈ 4.84 µM) | – | – | – | 413 (≈ 1000 µM) | 1 (≈ 2.42 µM) | – | – | – | –
6 | CCn1cc(C(=O)O)c(=O)c2cc(F)c(N3CCN(c4cccc(Cl)c4Cl)CC3)c(F)c21 | 2.5 (≈ 5.18 µM) | 1 (≈ 2.07 µM) | 5 (≈ 10.4 µM) | 5 (≈ 10.4 µM) | 5 (≈ 10.4 µM) | 2.5 (≈ 5.18 µM) | 1.25 (≈ 2.59 µM) | 1.25 (≈ 2.59 µM) | 0.5 (≈ 1.04 µM) | 5 (≈ 10.4 µM) | 108 (≈ 224 µM) | 1 (≈ 2.07 µM) | 1 (≈ 2.07 µM) | 2.17 (≈ 4.5 µM) | – | –
7 | CCn1cc(C(=O)O)c(=O)c2cc(F)c(N3CCC(NC)CC3)c(F)c21 | 1.25 (≈ 3.42 µM) | 1 (≈ 2.74 µM) | 1.25 (≈ 3.42 µM) | 2.5 (≈ 6.84 µM) | 1.25 (≈ 3.42 µM) | 2.5 (≈ 6.84 µM) | 5 (≈ 13.7 µM) | 0.5 (≈ 1.37 µM) | 2 (≈ 5.47 µM) | 5 (≈ 13.7 µM) | – | 2.5 (≈ 6.84 µM) | 2.5 (≈ 6.84 µM) | 1.82 (≈ 4.98 µM) | 2 (≈ 5.47 µM) | 1 (≈ 2.74 µM)
8 | CCn1cc(C(=O)O)c(=O)c2cc(F)c(N3CCC(C)CC3)c(F)c21 | 1 (≈ 2.85 µM) | – | 5 (≈ 14.3 µM) | 1 (≈ 2.85 µM) | 2.5 (≈ 7.14 µM) | 2.5 (≈ 7.14 µM) | 1.5 (≈ 4.28 µM) | 1.5 (≈ 4.28 µM) | – | – | – | – | – | – | – | –
9 | CCn1cc(C(=O)O)c(=O)c2cc(F)c(N3CCC(N4CCCCC4)CC3)c(F)c21 | 1.25 (≈ 2.98 µM) | 1 (≈ 2.38 µM) | – | 2.5 (≈ 5.96 µM) | 1.25 (≈ 2.98 µM) | 2.5 (≈ 5.96 µM) | 2.5 (≈ 5.96 µM) | 2.5 (≈ 5.96 µM) | 0.5 (≈ 1.19 µM) | 1 (≈ 2.38 µM) | – | 2.5 (≈ 5.96 µM) | – | – | – | –
10 | CCn1cc(C(=O)O)c(=O)c2cc(F)c(N3CCC(CO)CC3)c(F)c21 | 1.25 (≈ 3.41 µM) | 0.5 (≈ 1.36 µM) | 1 (≈ 2.73 µM) | 2.5 (≈ 6.82 µM) | 1.25 (≈ 3.41 µM) | 1.25 (≈ 3.41 µM) | 2.5 (≈ 6.82 µM) | 1.25 (≈ 3.41 µM) | 1 (≈ 2.73 µM) | 5 (≈ 13.6 µM) | 183 (≈ 500 µM) | 1.25 (≈ 3.41 µM) | 1 (≈ 2.73 µM) | 4.19 (≈ 11.4 µM) | 2 (≈ 5.46 µM) | 1.5 (≈ 4.09 µM)
11 | CCn1cc(C(=O)O)c(=O)c2cc(F)c(N3CCC(Br)CC3)c(F)c21 | 2.5 (≈ 6.02 µM) | 1 (≈ 2.41 µM) | 2.5 (≈ 6.02 µM) | 1 (≈ 2.41 µM) | 5 (≈ 12 µM) | 2.5 (≈ 6.02 µM) | 5 (≈ 12 µM) | 5 (≈ 12 µM) | 1.5 (≈ 3.61 µM) | – | 415 (≈ 999 µM) | 5 (≈ 12 µM) | – | 1.03 (≈ 2.48 µM) | – | –
12 | O=C(O)c1cn(C2CC2)c2cc(N3CCNCC3)c(F)cc2c1=O [CIPROFLOXACIN] | 3 (≈ 9.05 µM) | 2.5 (≈ 7.54 µM) | 1.5 (≈ 4.53 µM) | 2.5 (≈ 7.54 µM) | 6 (≈ 18.1 µM) | 1.5 (≈ 4.53 µM) | 1.5 (≈ 4.53 µM) | 8 (≈ 24.1 µM) | 3 (≈ 9.05 µM) | 4 (≈ 12.1 µM) | – | 1 (≈ 3.02 µM) | 2 (≈ 6.04 µM) | – | 4 (≈ 12.1 µM) | –
13 | CCn1cc(C(=O)O)c(=O)c2cc(F)c(N3CCNCC3)cc21 [NORFLOXACIN] | – | – | – | – | – | – | – | – | – | – | 312 (≈ 979 µM) | – | – | 4.88 (≈ 15.3 µM) | – | –
